Test results from ChEMBL document CHEMBL1131000, “Synthesis and quantitative structure-activity relationships of N-(1-benzylpiperidin-4-yl)phenylacetamides and related analogues as potent and selective sigma1 receptor ligands” (J Med Chem, 1998).

molecular target: Sigma 2 receptor; test: Binding affinity towards sigma 2 receptor site in rat liver membranes using [3H]DTG as radioligand in presence of (+)-pentazocine.; format: cell membranes, Membrane
Summary of the method: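 Male Sprague-Dawley rat liver crude P2 membranes, 35 μg protein, with 3 nM [3H]DTG plus 100 nM (+)-pentazocine to mask σ1 sites. Incubated in 50 mM Tris-HCl pH 8.0 for 120 min at 25 °C. Nonspecific binding defined with 5 μM DTG. Filtration, then scintillation counting. IC50 by nonlinear regression.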

Ki [nM] | Compound
14.6 | O=C(Cc1ccc(Cl)c(Cl)c1)NC1CCN(Cc2ccccc2)CC1
153 | O=C(Cc1cccc(F)c1)NC1CCN(Cc2ccccc2)CC1
> 1000 | O=C(Cc1ccc(O)c(O)c1)NC1CCN(Cc2ccccc2)CC1
53.5 | O=C(Cc1ccc(F)c(F)c1)NC1CCN(Cc2ccccc2)CC1
70.8 | O=C(Cc1c(Cl)cccc1Cl)NC1CCN(Cc2ccccc2)CC1
757 | O=C(Cc1ccc(O)c(Cl)c1)NC1CCN(Cc2ccccc2)CC1
36.9 | O=C(Cc1cccc(Cl)c1)NC1CCN(Cc2ccccc2)CC1
207 | O=C(Cc1c(F)cccc1F)NC1CCN(Cc2ccccc2)CC1
80.7 | O=C(Cc1ccc(Cl)cc1)NC1CCN(Cc2ccccc2)CC1
24.5 | O=C(Cc1ccc(Cl)cc1Cl)NC1CCN(Cc2ccccc2)CC1
> 1000 | O=C(Cc1cccc(O)c1)NC1CCN(Cc2ccccc2)CC1
> 1000 | COc1ccccc1CC(=O)NC1CCN(Cc2ccccc2)CC1
86.6 | O=C(Cc1ccccc1Br)NC1CCN(Cc2ccccc2)CC1
667 | O=C(Cc1ccccc1F)NC1CCN(Cc2ccccc2)CC1
174 | O=C(Cc1ccccc1Cl)NC1CCN(Cc2ccccc2)CC1
> 1000 | COc1ccc(OC)c(CC(=O)NC2CCN(Cc3ccccc3)CC2)c1
129 | O=C(Cc1cc(F)ccc1F)NC1CCN(Cc2ccccc2)CC1
130 | O=C(Cc1ccc(F)cc1F)NC1CCN(Cc2ccccc2)CC1
343 | O=C(Cc1ccccc1O)NC1CCN(Cc2ccccc2)CC1
15.2 | O=C(Cc1cccc(Br)c1)NC1CCN(Cc2ccccc2)CC1

More lines, now with the values behind:

Compound | Ki [nM]
CSc1ccc(NC(=O)NC2CCN(Cc3ccccc3)CC2)cc1 | 80.5
COc1ccc(CC(=O)NC2CCN(Cc3ccccc3)CC2)cc1OC | > 1000
COc1ccc(CC(=O)NC2CCN(Cc3ccccc3)CC2)cc1 | 483
CSc1ccc(CC(=O)NC2CCN(Cc3ccccc3)CC2)cc1 | 83.3
COc1cccc(CC(=O)NC2CCN(Cc3ccccc3)CC2)c1 | 326
O=C(Cc1cc(F)cc(F)c1)NC1CCN(Cc2ccccc2)CC1 | 37.3
O=C(Cc1ccc([N+](=O)[O-])cc1[N+](=O)[O-])NC1CCN(Cc2ccccc2)CC1 | 243
OC(CCCN1CCC(O)(c2ccc(Cl)cc2)CC1)c1ccc(F)cc1 (centres undefined) [HYDROXYHALOPERIDOL] | 28.6
O=C(Cc1ccccc1)NC1CCN(Cc2ccccc2)CC1 | 240
O=C(Cc1ccc([N+](=O)[O-])cc1)NC1CCN(Cc2ccccc2)CC1 | 105
COc1cccc(C(O)CNC2CCN(Cc3ccccc3)CC2)c1OC (centres undefined) | 535
O=C(Cc1ccc(O)cc1)NC1CCN(Cc2ccccc2)CC1 | > 1000
O=C(Cc1cccc([N+](=O)[O-])c1)NC1CCN(Cc2ccccc2)CC1 | 79.2
O=C(Cc1ccccc1[N+](=O)[O-])NC1CCN(Cc2ccccc2)CC1 | 493
COc1ccc(NC(=O)NC2CCN(Cc3ccccc3)CC2)c(OC)c1 | 227
O=C(Cc1ccc(Br)cc1)NC1CCN(Cc2ccccc2)CC1 | 23.9
Nc1ccc(CC(=O)NC2CCN(Cc3ccccc3)CC2)cc1 | > 1000
O=C(Cc1ccc2c(c1)OCO2)NC1CCN(Cc2ccccc2)CC1 | 290
COc1cc(CC(=O)NC2CCN(Cc3ccccc3)CC2)cc(OC)c1 | > 1000
O=C(Cc1cccc(C(F)(F)F)c1)NC1CCN(Cc2ccccc2)CC1 | 37.8
O=C(Cc1ccc(F)cc1)NC1CCN(Cc2ccccc2)CC1 | 69.2
O=C(Cc1ccc(C(F)(F)F)cc1)NC1CCN(Cc2ccccc2)CC1 | 53.4
COc1cc(CC(=O)NC2CCN(Cc3ccccc3)CC2)cc(OC)c1OC | > 1000
O=C(Cc1ccccc1C(F)(F)F)NC1CCN(Cc2ccccc2)CC1 | 61.9
